Data on seven compounds can be found in ChEMBL document CHEMBL1122046, “Quaternary heterocyclylamino beta-lactams: a generic alternative to the classical acylamino side chain” (1982).

Holding throughout (assay type): functional
Assay [1] in a line: Minimum inhibitory concentration against aerobic organism Salmonella schottmuelleri strain 2837. The method, boiled down: (§1)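 Agar-dilution MIC in µg/mL against aerobic bacterial strains on tryptocase soy agar, with inoculum applied as spots. Most series used 10^5 cfu per spot, and a later series used 10^4 cfu per spot. In some tables, footnoted strains were instead tested on Mueller-Hinton or nutrient agar. β-Lactamase-producing strains are flagged.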

The subject of a further assay is Enterococcus faecalis. In words: Minimum inhibitory concentration against aerobic organism Streptococcus faecalis strain 2864. The method, boiled down: as §1
The test system of the next assay is Shigella. As to the kind of experiment: Minimum inhibitory concentration against aerobic organism Shigella species strain 2880. The method, boiled down:
as §1

A further assay deals with Klebsiella pneumoniae. In words: Minimum inhibitory concentration against aerobic organism Klebsiella pneumoniae strain 2882. In a few lines: as §1
Another assay concerns Klebsiella aerogenes. In words: Minimum inhibitory concentration against aerobic organism Enterobacter aerogenes strain 2906. The method, boiled down: as §1
Another assay relates to Serratia marcescens. As to the kind of experiment: Minimum inhibitory concentration against aerobic organism Serratia marcescens strain 2852. The method, boiled down: as §1
Another assay deals with Escherichia coli. In words: MIC against aerobic organism Escherichia coli strain 2891. The method, boiled down: as §1
In the next assay the test system is Proteus mirabilis. In words: Minimum inhibitory concentration against aerobic organism Proteus mirabilis strain 2830. In a few lines:
as §1

For the next assay, the system named is Staphylococcus aureus. In words: Minimum inhibitory concentration against aerobic organism Staphylococcus aureus strain 2868. The method, boiled down: as §1
A further assay concerns Enterobacter cloacae. In words: Minimum inhibitory concentration against aerobic organism Enterobacter cloacae strain 2646. The method, boiled down: as §1
In another assay the test system is Morganella morganii. As to the kind of experiment: Minimum inhibitory concentration against aerobic organism Morganella morganii strain 2833. In a few lines: as §1
Another assay has as its system Proteus vulgaris. As to the kind of experiment: Minimum inhibitory concentration against aerobic organism Proteus vulgaris strain 2829. The method, boiled down: as §1
A further assay has as its system Pseudomonas aeruginosa. In words: Minimum inhibitory concentration against aerobic organism Pseudomonas aeruginosa strain 2835. The method, boiled down: as §1
A further assay concerns Streptococcus pyogenes. In words: Minimum inhibitory concentration against aerobic organism Streptococcus pyogenes strain 3124. In a few lines: as §1
The mark [2] stands for this setting: Klebsiella pneumoniae, read-out: MIC.
Setting [3] is: Klebsiella aerogenes, read-out: MIC.
[4] abbreviates: Serratia marcescens, read-out: MIC.
Setting [5] is: Escherichia coli, read-out: MIC.
The mark [6] stands for this setting: Proteus mirabilis, read-out: MIC.
Setting [7] is: Staphylococcus aureus, read-out: MIC.
[8] abbreviates: Enterobacter cloacae, read-out: MIC.
[9] abbreviates: Morganella morganii, read-out: MIC.
Setting [10] is: Proteus vulgaris, read-out: MIC.
[11] abbreviates: Streptococcus pyogenes, read-out: MIC.

SMILES strings stand for the structures. Values after ≈ are worked out from the molar mass of the structure shown.

Broadly, the MIC is the smallest concentration in the dilution series that meets the test's criterion for growth inhibition. On to `CC(=O)OCC1=C(C(=O)[O-])N2C(=O)[C@@H](Nc3cc[n+](COCC(Cl)(Cl)Cl)cc3)[C@H]2SC1`, for which the MIC in assay [1] (Salmonella, read-out: MIC) was less than 0.06 µg/mL; with Enterococcus faecalis it was 128 µg/mL (≈ 251 µM); with Shigella (Shigella, read-out: MIC), less than 0.06 µg/mL; in the assay on Klebsiella pneumoniae (setting [2]) it was less than 0.06 µg/mL; with Klebsiella aerogenes (setting [3]) it was 32 µg/mL (≈ 62.6 µM); with Serratia marcescens (setting [4]), more than 128 µg/mL. Besides, the minimum inhibitory concentration (MIC) is less than 0.06 µg/mL in the assay with Escherichia coli (setting [5]); more than 128 µg/mL in the assay on Proteus mirabilis (setting [6]); 8 µg/mL (≈ 15.7 µM) in the assay with Staphylococcus aureus (setting [7]); 0.125 µg/mL (≈ 0.245 µM) in the assay with Enterobacter cloacae (setting [8]); more than 128 µg/mL in the assay on Morganella morganii (setting [9]); 32 µg/mL (≈ 62.6 µM) with Proteus vulgaris (setting [10]). The MIC with Pseudomonas aeruginosa was more than 128 µg/mL.

Regarding `CC(C)[n+]1ccc(N[C@@H]2C(=O)N3C(C(=O)[O-])=C(CSc4nnnn4C)CS[C@H]23)cc1`, the MIC in assay [1] (Salmonella, read-out: MIC) was 0.125 µg/mL (≈ 0.279 µM); in the assay on Enterococcus faecalis, 128 µg/mL (≈ 286 µM); in the assay on Shigella (Shigella, read-out: MIC), 0.5 µg/mL (≈ 1.12 µM); in the assay with Klebsiella pneumoniae (setting [2]), 16 µg/mL (≈ 35.8 µM); with Klebsiella aerogenes (setting [3]), 128 µg/mL (≈ 286 µM); in the assay with Serratia marcescens (setting [4]), more than 128 µg/mL. Also, the MIC in the assay on Streptococcus pyogenes (setting [11]) is 1 µg/mL (≈ 2.23 µM); in the assay on Escherichia coli (setting [5]), 0.5 µg/mL (≈ 1.12 µM); in the assay with Proteus mirabilis (setting [6]) it was 128 µg/mL (≈ 286 µM); with Staphylococcus aureus (setting [7]), 32 µg/mL (≈ 71.5 µM); with Enterobacter cloacae (setting [8]), 32 µg/mL (≈ 71.5 µM); with Morganella morganii (setting [9]), more than 128 µg/mL. In addition, the MIC with Proteus vulgaris (setting [10]) was less than 0.06 µg/mL; in the assay on Pseudomonas aeruginosa it was more than 128 µg/mL.

Turning to `O=C([O-])C1=CCS[C@@H]2[C@H](Nc3cc[n+](Cc4ccccc4)cc3)C(=O)N12`, the MIC in [1] (Salmonella, read-out: MIC) is less than 0.06 µg/mL; against Enterococcus faecalis, 128 µg/mL (≈ 348 µM); with Shigella (Shigella, read-out: MIC) it was less than 0.06 µg/mL; in the assay on Klebsiella pneumoniae (setting [2]), less than 0.06 µg/mL; in the assay on Klebsiella aerogenes (setting [3]), 64 µg/mL (≈ 174 µM); in the assay on Serratia marcescens (setting [4]), more than 128 µg/mL. Moreover, the MIC in the assay with Escherichia coli (setting [5]) is 1 µg/mL (≈ 2.72 µM); with Proteus mirabilis (setting [6]) it was more than 128 µg/mL; with Staphylococcus aureus (setting [7]), 16 µg/mL (≈ 43.5 µM); in the assay with Enterobacter cloacae (setting [8]), 8 µg/mL (≈ 21.8 µM); with Morganella morganii (setting [9]) it was more than 128 µg/mL; with Proteus vulgaris (setting [10]), 0.125 µg/mL (≈ 0.34 µM). The same compound yielded an MIC with Pseudomonas aeruginosa of 128 µg/mL (≈ 348 µM).

Turning to `C[n+]1ccccc1NC(C(=O)NC1C(=O)N2C1SC(C)(C)[C@@H]2C(=O)[O-])c1ccccc1` (stereo partly specified), the MIC in [1] (Salmonella, read-out: MIC) was 12.5 µg/mL (≈ 28.4 µM); against Enterococcus faecalis, 12.5 µg/mL (≈ 28.4 µM); with Shigella (Shigella, read-out: MIC) it was 25 µg/mL (≈ 56.8 µM); with Klebsiella pneumoniae (setting [2]), more than 100 µg/mL; in the assay on Streptococcus pyogenes (setting [11]), less than 0.39 µg/mL; in the assay with Escherichia coli (setting [5]), more than 100 µg/mL. For the same compound, the MIC was 3.12 µg/mL (≈ 7.08 µM) in the assay on Staphylococcus aureus (setting [7]) and more than 100 µg/mL in the assay on Enterobacter cloacae (setting [8]).

`C[n+]1ccc(NC(C(=O)NC2C(=O)N3C2SC(C)(C)[C@@H]3C(=O)[O-])c2ccccc2)cc1` (stereo partly specified): the MIC is 6.25 µg/mL (≈ 14.2 µM) in assay [1] (Salmonella, read-out: MIC); 12.5 µg/mL (≈ 28.4 µM) in the assay with Enterococcus faecalis; 25 µg/mL (≈ 56.8 µM) in the assay on Shigella (Shigella, read-out: MIC); more than 100 µg/mL with Klebsiella pneumoniae (setting [2]); less than 0.39 µg/mL in the assay on Streptococcus pyogenes (setting [11]); more than 100 µg/mL in the assay on Escherichia coli (setting [5]). In addition, the MIC with Staphylococcus aureus (setting [7]) was 3.12 µg/mL (≈ 7.08 µM); with Enterobacter cloacae (setting [8]), more than 100 µg/mL.

As to `Cn1nnnc1SCC1=C(C(=O)[O-])N2C(=O)[C@@H](Nc3cc[n+](C)cc3)[C@H]2SC1` (stereo in doubt; 15a), the MIC came to 8 µg/mL (≈ 19.1 µM) in [1]; 1 µg/mL (≈ 2.38 µM) with Shigella; 8 µg/mL (≈ 19.1 µM) against Klebsiella pneumoniae; 0.5 µg/mL (≈ 1.19 µM) in the assay on Klebsiella aerogenes; 1 µg/mL (≈ 2.38 µM) with Serratia marcescens; 2 µg/mL (≈ 4.77 µM) against Streptococcus pyogenes. The minimum inhibitory concentration (MIC) against Escherichia coli was found to be 0.5 µg/mL (≈ 1.19 µM); against Proteus mirabilis, 8 µg/mL (≈ 19.1 µM); against Staphylococcus aureus it was 64 µg/mL (≈ 153 µM); against Enterobacter cloacae, 1 µg/mL (≈ 2.38 µM); against Morganella morganii, 4 µg/mL (≈ 9.54 µM); against Proteus vulgaris it was 0.25 µg/mL (≈ 0.596 µM).

For the compound `Cn1nnnc1SCC1=C(C(=O)[O-])N2C(=O)[C@@H](Nc3cc[n+](COCc4ccccc4)cc3)[C@H]2SC1`, the MIC in assay [1] (Salmonella, read-out: MIC) is 1 µg/mL (≈ 1.9 µM); in the assay on Enterococcus faecalis, more than 128 µg/mL; with Shigella (Shigella, read-out: MIC) it was 1 µg/mL (≈ 1.9 µM); in the assay on Klebsiella pneumoniae (setting [2]), 2 µg/mL (≈ 3.81 µM); with Klebsiella aerogenes (setting [3]), 128 µg/mL (≈ 244 µM); in the assay on Serratia marcescens (setting [4]), more than 128 µg/mL. Further, the MIC with Escherichia coli (setting [5]) is 1 µg/mL (≈ 1.9 µM); in the assay on Proteus mirabilis (setting [6]) it was more than 128 µg/mL; in the assay on Staphylococcus aureus (setting [7]), 16 µg/mL (≈ 30.4 µM); in the assay with Enterobacter cloacae (setting [8]), 16 µg/mL (≈ 30.4 µM); with Morganella morganii (setting [9]) it was more than 128 µg/mL; in the assay on Proteus vulgaris (setting [10]) it was 128 µg/mL (≈ 244 µM). In the assay on Pseudomonas aeruginosa, this compound came in with an MIC of more than 128 µg/mL.
